Experiments:
Type in all cases: functional
HEL [1] = assay: Induction of apoptosis in human HEL cells assessed as viable cells at 3 uM after 72 hrs by FITC-annexin V/propidium iodide-double staining based flow cytometry (reference value: 93.77%); details: read-out: Activity
HEL [2] = assay: Induction of apoptosis in human HEL cells assessed as late apoptotic cells at 1 uM after 72 hrs by FITC-annexin V/propidium iodide-double staining based flow cytometry (reference value: 1.63%)
HEL [3] = assay: Induction of cell cycle arrest in human HEL cells assessed as accumulation at G1 phase at 1 uM after 72 hrs by propidium iodide-staining based flow cytometry (reference value: 43.12%)
Outline: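 Subconfluent HEL cells were treated for 72 h at 0.33, 1.0, 3.0 or 9.0 μM, with untreated cells as control. Cultures were pulsed with 10 μM BrdU for 30 min at 37 °C before harvest, then PBS-washed, fixed in 70% ethanol and denatured in 2 M HCl. After neutralization, cells were stained with fluorescein anti-BrdU antibody and propidium iodide. DNA content was measured by flow cytometry with 488 nm excitation.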

HEL [4] = assay: Induction of apoptosis in human HEL cells assessed as early apoptotic cells at 3 uM after 72 hrs by FITC-annexin V/propidium iodide-double staining based flow cytometry (reference value: 2.23%)

Compound: CC(=O)c1ccc(NC(=O)N2CCN(c3ccnc(Nc4ccc(N5CCOCC5)cc4)n3)CC2)cc1
- viability at 3 µM (HEL [1]): 22.6%
- Activity (HEL [2]): 22.4%
- Activity (HEL [3]): 61.44%
- Activity (HEL [4]): 31.87%

Source: ChEMBL document CHEMBL4359878, “Discovery of 4-piperazinyl-2-aminopyrimidine derivatives as dual inhibitors of JAK2 and FLT3” (Eur J Med Chem, 2019)
